An excerpt weighted towards active compounds, which were near 3.5% of everything screened.
MrgX1 agonist: activates human MrgX1 receptor signaling; Q96LB2; B-score at 10 µM; 310,000 tested, 0.44% active; MrgX1-HEK293 cells, Fluo-4 calcium fluorescence, agonist mode; active compounds read high; AID 588627;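 active means calcium response B-score plate-corrected fluorescence ratio at least 3 library SD, with starting fluorescence B-score inside 5 SD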
Target sequence (Q96LB2 whole entry, looked up): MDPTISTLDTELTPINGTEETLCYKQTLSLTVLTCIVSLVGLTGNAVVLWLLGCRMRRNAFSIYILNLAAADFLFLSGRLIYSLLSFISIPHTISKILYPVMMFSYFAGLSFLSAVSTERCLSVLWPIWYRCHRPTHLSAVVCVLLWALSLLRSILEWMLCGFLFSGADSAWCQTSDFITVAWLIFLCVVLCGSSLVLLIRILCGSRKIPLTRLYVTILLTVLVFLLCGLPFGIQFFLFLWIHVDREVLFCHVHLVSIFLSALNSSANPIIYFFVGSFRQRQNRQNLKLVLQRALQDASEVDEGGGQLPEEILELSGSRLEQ
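Material: HEK293 cells stably expressing human MrgX1 receptor | Quantity: 15,000 cells per well | Times: Cells plated overnight, dye loaded 0.5 h 37 °C, 0.5 h room temperature | Measured by: Kinetic Fluo-4 NW fluorescence of intracellular calcium | Control set: Positive and negative controls per plate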
MrgX1 PAM: human MrgX1 positive allosteric modulation, primary screen; Q96LB2; MrgX1-HEK293, Fluo-4 calcium flux, FDSS; active compounds read high; B-score at 10 µM; 310,000 tested, 0.63% active; AID 588675;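 active means plate-corrected calcium response at least 3 library SD above typical, normal starting fluorescence, not activating the receptor alone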;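 further: compound read alongside a low EC10 to EC30 dose of BAM8-22 agonist; peak minus trough fluorescence over baseline measured at the second addition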
MrgX1 antagonist: human MrgX1 receptor antagonism, primary screen; Q96LB2; MRGX1-HEK293 calcium flux, Fluo-4, BAM8-22 antagonism; active compounds read low; B-score at 10 µM; 310,000 tested, 1.3% active; AID 588676;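 active means calcium-response B-score plate-corrected more than 3 library SD below zero, starting fluorescence within 5 deviations, no agonist response on first addition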;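 further: peak minus trough fluorescence over baseline after final BAM8-22 challenge near maximal dose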
RGS4 act: RGS4 potentiation or activation; HEK293 M3R/inducible RGS4, carbachol calcium flux Fluo4; active compounds read low; B-score at 10 µM; 310,000 tested, 0.92% active;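 active means B-score of the integrated calcium signal more than 4 SD below the library mean, with starting fluorescence not abnormally high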;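 further: negative B-score means reduced calcium response which marks RGS4 activation or potentiation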
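System: HEK293 FlpIn-TREx cells, stable M3R, doxycycline-inducible RGS4. Timing: overnight RGS4 induction, 30 min dye load 37 °C, 20 min compound RT. Also added: carbachol, ECmax concentration. Measured by: Fluo4 fluorescence kinetic imaging of calcium. Evaluation: integrated calcium ratio converted to B score.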
RGS4 inh: human RGS4 inhibition; B-score at 10 µM; HEK293 M3R/RGS4 inducible, Fluo-4 calcium flux; active compounds read high; triggered by carbachol at its EC20; P49798; 310,000 tested, 0.45% active;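 active means B-score, a plate-corrected calcium signal, over three deviations above library mean, with baseline fluorescence within five deviations of library mean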;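 further: RGS4 expression induced by doxycycline in cells with stable M3 receptor; B-score is computed from the integrated fluorescence ratio over baseline after carbachol; higher B-score means a larger calcium signal and so more RGS4 inhibition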
Target sequence (P49798 whole entry, looked up): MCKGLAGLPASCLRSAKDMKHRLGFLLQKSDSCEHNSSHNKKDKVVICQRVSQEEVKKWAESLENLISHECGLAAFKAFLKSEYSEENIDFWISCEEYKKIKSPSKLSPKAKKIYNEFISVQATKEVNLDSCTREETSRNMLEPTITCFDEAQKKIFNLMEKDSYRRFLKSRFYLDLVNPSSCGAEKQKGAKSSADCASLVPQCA
RGS4 block valid: RGS4 inhibitor validation | shares compounds with RGS4 inh | HEK293 M3R/RGS4, carbachol calcium Fluo-4 fluorescence; carbachol added at its EC20; 0 = buffer wells, 100 = carbachol control | calcium response, % at 10 µM | 1,700 tested, 65% active | AID 492999;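 active means duplicate-averaged calcium response above the buffer-only control mean plus 5 SD of those controls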;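 further: integrated fluorescence ratio F max minus min over baseline F0; higher response in RGS4-induced cells means RGS4 inhibition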
M3R Ca ctr: non-induced cell nonspecific activity of RGS4 inhibitors. HEK293 M3R non-induced, carbachol calcium Fluo-4; submaximal (EC20) carbachol stimulus; buffer wells 0%, carbachol control wells 100%. 1,900 tested, 20% active. shares compounds with RGS4 inh. activity (percent), % at 10 µM; call rule not given here;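 further: RGS4 induction absent so cells express M3R without RGS4; higher means more calcium signal and flags a non-specific hit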
RGS4 inh ctr2: signal in non-induced cells without carbachol, RGS4 inhibitor counter-screen. shares compounds with RGS4 inh. HEK293 M3R/RGS4 non-induced, Fluo-4 calcium, no carbachol; normalised: buffer wells 0%, carbachol wells 100%. calcium response (agonist-mode artifact), % at 10 µM. 1,900 tested, 22% active. AID 493001;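 active means duplicate-averaged calcium rise in uninduced cells above buffer wells' mean plus 5 SD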
Each line names hits and unclear results; the compound was inactive in the other large screens (follow-up assays come after a bar, where shown).

Cc1sc(NC(=O)c2oc3ccccc3c2C)c(C#N)c1C	none
Cc1ccc(/C(C#N)=C\c2ccc(N3CCOCC3)o2)cc1	none
COc1ccc(C(=O)CCS(=O)(=O)c2ccc(C)cc2)cc1OC	RGS4 inh 29 | RGS4 block valid 80% | M3R Ca ctr 58% | RGS4 inh ctr2 20%
CNc1nc(N)c([N+](=O)[O-])c(Nc2ccccc2OC)n1	RGS4 inh 11.2 | RGS4 block valid 12.5% | M3R Ca ctr 44.5% | RGS4 inh ctr2 inactive
COCCn1c(N)c(C(=S)NC(=O)c2cccs2)c(=O)[nH]c1=O	none
CC(NC(=O)CCc1nnc(-c2ccc(-c3ccccc3)cc2)o1)c1nc2ccccc2[nH]1 (stereo not drawn)	none
COc1ccc(C2=Nn3c(nnc3-c3ccccc3)SC2)cc1OC	none | M3R Ca ctr inactive | RGS4 inh ctr2 inactive
COc1cc(/C=N/NC(=S)Nc2cccc(Cl)c2C)ccc1OCC(=O)N1CC(C)OC(C)C1 (stereo not drawn)	RGS4 inh 12.9 | RGS4 block valid inactive | M3R Ca ctr inactive | RGS4 inh ctr2 inactive
CC(C)c1cccc(C(C)C)c1NC(=S)Nc1cccc(Cl)c1	none
O=C(/C=C/c1ccc(Cl)cc1)c1ccc([N+](=O)[O-])o1	RGS4 inh 7.93 | RGS4 block valid 8.5% | M3R Ca ctr inactive | RGS4 inh ctr2 inactive
CC1=NN(c2ccc(C(=O)O)cc2)C(=O)/C1=C\c1ccc(OC(=O)c2cccs2)cc1	RGS4 inh 13 | RGS4 block valid 24% | M3R Ca ctr inactive | RGS4 inh ctr2 inactive
Cc1cc2sc3ccccc3c(=O)c2c(C)c1O	none
Nc1cccc(C(=O)OCC(=O)Nc2cccc3c2C(=O)c2ccccc2C3=O)c1	RGS4 inh 4.9 | RGS4 block valid 5.0% | M3R Ca ctr inactive | RGS4 inh ctr2 14%
CC(C)(C)N1CC(C(=O)Nc2ccc(S(=O)(=O)N3CCCCC3)cc2)CC1=O (stereo not drawn)	none
CNC1(c2nnnn2-c2ccccc2C)CCOC(C)(C)C1 (stereo not drawn)	none
CC1(C)CC(=O)C2=C(C1)OC(N)=C(C#N)C2c1ccoc1 (stereo not drawn)	none
COc1ccc2c(c1)CCc1sc(NC(=O)c3ccco3)nc1-2	RGS4 inh 6.6 | RGS4 block valid 26% | M3R Ca ctr 32% | RGS4 inh ctr2 inactive
COc1ccc(/C=C/C(=O)C(C)(C)C)cc1OC	none
CCOC(=O)[C@@H]1[C@H]2COc3ccccc3[C@@H]2N2C(=O)N(c3ccc(F)cc3)C(=O)[C@@]12C	none | RGS4 block valid inactive | M3R Ca ctr 37.5% | RGS4 inh ctr2 inactive
CCOCCCNC(=O)/C(C#N)=C/c1ccc([N+](=O)[O-])o1	MrgX1 PAM 8.4, RGS4 inh 8.1 | RGS4 block valid 31% | M3R Ca ctr inactive | RGS4 inh ctr2 inactive
CCOC(=O)c1nn(C23CC4CC(CC(C4)C2)C3)c2c1C(=O)N(c1ccc(C)cc1)C2=O	RGS4 inh 5.17 | RGS4 block valid inactive | M3R Ca ctr inactive | RGS4 inh ctr2 99.5%
Cc1c(C#N)c(O)n(CCO)c(=O)c1N=Nc1ccc2c(c1)COC2=O	RGS4 inh 5.24 | RGS4 block valid inactive | M3R Ca ctr inactive | RGS4 inh ctr2 18.0%
C[C@]12C(=O)N(c3ccccc3)C(=O)N1[C@@H]1c3ccccc3OC[C@@H]1[C@H]2c1ccccc1	none | RGS4 block valid inactive | M3R Ca ctr inactive | RGS4 inh ctr2 inactive
Cc1ccc(-c2csc(NC(=O)C3=COCCO3)n2)cc1	none | RGS4 block valid inactive | M3R Ca ctr inactive | RGS4 inh ctr2 inactive
Cc1nc(-c2nnc(SCC(=O)Nc3ccc(Cl)cc3)n2C)cs1	none
COc1ccc(C=C(C(C)=O)C(C)=O)cc1OC	RGS4 inh 17.9 | RGS4 block valid 27.5% | M3R Ca ctr 44.5% | RGS4 inh ctr2 inactive
Cc1ccsc1CNCC(O)c1ccccc1 (stereo not drawn)	none
c1ccc2c(-c3[nH]ncc3CNCCCn3ncc4ccccc43)cccc2c1	none
CCN1C(=O)[C@H]2[C@@H](c3ccc(-c4cccc(Cl)c4)cc3)N[C@@](Cc3ccccc3)(C(=O)OC)[C@H]2C1=O	none
Cc1ccc(C(C2=C(O)CC(C)(C)CC2=O)C2C(=O)CC(C)(C)CC2=O)o1 (stereo not drawn)	RGS4 inh 9.3 | RGS4 block valid 16% | M3R Ca ctr inactive | RGS4 inh ctr2 inactive
CC1(C)CC(=O)C(C(C#Cc2ccccc2)C2=C(O)CC(C)(C)CC2=O)=C(O)C1	RGS4 inh 8 | RGS4 block valid 44% | M3R Ca ctr inactive | RGS4 inh ctr2 22%
NC(=O)C1=NOC(CNc2ncc(C(F)(F)F)cc2Cl)C1 (stereo not drawn)	none | RGS4 block valid inactive | M3R Ca ctr inactive | RGS4 inh ctr2 inactive
Cc1ccc2cc(CCNC(=O)CCCc3ccccc3)c(=O)[nH]c2c1C	none
COc1ccc2c(c1OC)C(=O)OC2Nc1nc(-c2cc3cc(Br)ccc3oc2=O)cs1 (stereo not drawn)	none
COc1ccc(OC)c(-c2csc(N(CC3CCCO3)C(=O)C3CCCCC3)n2)c1 (stereo not drawn)	RGS4 inh 7.2 | RGS4 block valid 24% | M3R Ca ctr inactive | RGS4 inh ctr2 inactive
N#C/C(=C\c1cccc(O)c1)C(=O)N1CCCCC1	RGS4 inh 6.32 | RGS4 block valid 8.0% | M3R Ca ctr inactive | RGS4 inh ctr2 9.0%
COc1cc(/C=C2/C(=O)NN(c3ccc(F)cc3)C2=O)cc(Cl)c1O	MrgX1 agonist 30.2, RGS4 inh 6.25 | RGS4 block valid 14.5% | M3R Ca ctr 35.0% | RGS4 inh ctr2 18.0%
CCOC(=O)c1ccc(N=c2ssnc2Cl)cc1	none (no result: MrgX1 agonist, MrgX1 PAM, MrgX1 antagonist)
COc1cc2cc(CN(Cc3nnnn3Cc3ccco3)C3CCCCC3)c(=O)[nH]c2cc1OC	none
CC(C)C(=O)Nc1ccc(C(=O)NNC(=S)NC(=O)c2ccccc2[N+](=O)[O-])cc1	none
CCc1ccc2c(CN3CCC(C(=O)OC)CC3)cc(=O)oc2c1	RGS4 inh 7.2 | RGS4 block valid 13% | M3R Ca ctr inactive | RGS4 inh ctr2 inactive
CCc1sc(C(C2C(=O)CC(C)(C)CC2=O)C2C(=O)CC(C)(C)CC2=O)cc1[N+](=O)[O-]	MrgX1 agonist 52, RGS4 inh 30 | RGS4 block valid 30% | M3R Ca ctr inactive | RGS4 inh ctr2 121%
COc1ccc(N(CC(=O)NCCc2cccc(C)c2)S(=O)(=O)c2c(C)noc2C)cc1	none
COc1ccc(/C=C/c2nc(-c3ccccc3O)n[nH]2)cc1	none

Source: PubChem BioAssay (Johns Hopkins Ion Channel Center)
